Screens from PubChem BioAssay.
PostGolgi yeast – phenotypic screen on post-Golgi transport, primary screen; post-Golgi transport phenotypic cell assay; inhibition, % at 10 µM; 0.9% of 98,000 active; AID 739, 2007;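 also: yeast cells grown in 1536-well plates; yeast grown about 18 h at 30C before absorbance read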
PLAP act – PLAP enzyme activators, biochemical, luminescence, HTS | Alkaline phosphatase, placental type (Homo sapiens), P05187 | purified PLAP enzyme, luminescent substrate read-out; stronger effect = higher value | activation fold at 20 µM | 1.2% of 96,000 active | AID 696, 2007; in the data active = activation fold above about 2
Target sequence (P05187 whole entry, looked up): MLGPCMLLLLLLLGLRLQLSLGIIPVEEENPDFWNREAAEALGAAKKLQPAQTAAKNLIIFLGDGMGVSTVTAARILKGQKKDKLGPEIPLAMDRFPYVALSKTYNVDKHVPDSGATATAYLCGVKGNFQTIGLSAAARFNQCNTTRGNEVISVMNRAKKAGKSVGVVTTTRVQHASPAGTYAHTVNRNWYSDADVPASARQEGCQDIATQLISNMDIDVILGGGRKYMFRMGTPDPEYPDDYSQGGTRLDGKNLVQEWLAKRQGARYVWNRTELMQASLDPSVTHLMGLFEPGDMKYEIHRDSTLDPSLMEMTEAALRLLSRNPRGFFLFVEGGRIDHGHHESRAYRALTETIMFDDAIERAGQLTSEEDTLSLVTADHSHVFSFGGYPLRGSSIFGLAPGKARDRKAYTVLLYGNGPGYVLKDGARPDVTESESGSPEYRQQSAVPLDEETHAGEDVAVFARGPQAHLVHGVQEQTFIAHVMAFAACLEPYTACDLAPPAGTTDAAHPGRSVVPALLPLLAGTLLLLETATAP
E coli WT exp – growth inhibitors of wild-type E. coli, primary screen, strain BW25113, expanded library, OD600; OD600 absorbance; growth inhibition, % at 100 µM; 0.15% of 98,000 active; AID 710, 2007;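 active = growth inhibition above about 50% at one test dose, limit read from the data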;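 also: growth measured after 20 h incubation at 37 °C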
PostGolgi ctrl – growth inhibition of yeast control strain, primary screen, counter-screen for post-Golgi transport modulator project; efflux-deficient yeast background strain, growth absorbance A615, 16 h; inhibition, % at 10 µM; 5% of 98,000 active
Ecoli tolC – growth inhibitors of E. coli tolC mutant, primary screen, strain BW25113 ΔtolC::kan, 384-well | growth inhibition, % at 10 µM (by protocol) | AID 573, 2007 | OD615 | 2.2% of 65,000 active;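 active = growth inhibition at or above a cutoff equal to the mean over every tested compound plus 3 SD, cut at about 60% in these data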;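 also: growth measured after 20 h incubation at 37 °C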
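test system = E. coli BW25113 ΔtolC::kan bacteria | medium = LB with kanamycin 50 µg/mL | signal = OD at 615 nm | schedule = 37 °C, 20 h exposure | evaluation = % inhibition of E. coli growth | compound dosing = one dose of 10 µM final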
A number is an active result; - = inactive; . = not tested or not shown. The list is not random: actives were taken first. Their share in the collection is about 7.2%. Rule as the data show it, unless noted: active = inhibition above about 30%; inactive = the rest.

SMILES | PostGolgi yeast | PLAP act | E coli WT exp | PostGolgi ctrl | Ecoli tolC
c1ccc(Cn2nnc3c(N4CCN(Cc5ccc6c(c5)OCO6)CC4)ncnc32)cc1 | - | - | - | - | 61
COc1ccccc1NC(=O)N(Cc1ccco1)Cc1cc2cc(C)cc(C)c2[nH]c1=O | - | - | - | 67 | -
Cc1nn(-c2ccccc2)c2c1C(c1ccc(O)c(O)c1)N1C(=N2)C(Nc2ccccc2)=Nc2ccccc21 (centres undefined) | - | - | - | 51 | .
CCOC(=O)CSC1=NC(=O)/C(=C\c2ccc(Cl)cc2)S1 | - | - | - | - | .
COC(=O)c1ccc2c(c1)S(=O)(=O)NC(=NCc1ccco1)S2 | - | - | - | - | -
CCOC(=O)C1CCN(c2ncnc3c2oc2ccc(Cl)cc23)CC1 | - | - | - | 33 | -
CCOC(=O)CSC1=C(C#N)C(=O)NC2(CCCCC2)S1 | - | - | - | - | -
CCOc1ccccc1C(=O)N1CCCCC1C (centres undefined) | - | - | - | - | -
N/C(COc1ccc(F)cc1)=N\NC(=O)c1cccnc1Oc1ccccc1 | - | 2 | - | - | .
CCOc1ccc2c3c(c(=O)oc2c1OCC)CCCC3 | - | - | - | - | .
O=S(=O)(Nc1ccc(S(=O)(=O)Nc2nccs2)cc1)c1ccc2c(c1)OCCO2 | - | - | - | - | .
CC(C)Cn1c2ccccc2c2cc(C(=O)O)ccc21 | - | - | - | - | .
CN(C)/C=N/C(=S)Nc1ccc(Br)cc1F | - | - | - | - | .
CCCCOc1ccc(C(=O)N2CC(C)OC(C)C2)cc1 (centres undefined) | - | - | - | - | .
CCCc1c(O)c2ccccc2[nH]c1=O | - | - | - | - | .
CCCCN(CCCC)C(=O)c1ccccc1NC(=O)CN1C(=O)c2ccccc2C1=O | - | - | - | - | .
CCn1c(SCC(=O)OC)nnc1C1CCCCC1 | - | - | - | - | .
COc1ccc(CN2CCn3ncc(C(=O)Nc4cc(C)cc(C)c4)c3C2=O)cc1 | - | - | - | - | .
COc1ccccc1CNc1ncnc2c1cnn2-c1ccccc1 | . | . | . | . | 61
COc1cc2c(cc1OC)CN(Cc1ccc(C)s1)CC2 | - | - | - | 42.9 | .
COc1cnn(-c2ccccc2)c(=O)c1SCc1ccc(Cl)c(Cl)c1 | - | - | - | 60 | .
O=C(c1nn(Cc2ccccc2)c(=O)c2ccccc12)N1CCc2ccccc2C1 | - | - | - | 57 | .
COCC(=O)Nc1ccc(C)c(Cl)c1 | - | - | - | - | -
O=C(Cn1nc(C(F)F)cc1C(F)F)NNC(=S)Nc1ccc(F)cc1 | - | 2.4 | - | - | .
Cc1cc(NC(=O)NC(=O)c2cccc(OC(F)(F)C(F)F)c2)n[nH]1 | - | - | - | 33 | -
SMILES | PostGolgi yeast | PLAP act | E coli WT exp | PostGolgi ctrl | Ecoli tolC
CC1=C(C(=O)OC(C)C)C(c2ccccn2)n2ncnc2N1 (centres undefined) | - | - | - | 33.4 | -
CCC1CCCCN1C(=O)CSc1nnc(-c2c[nH]c3ccccc23)o1 (centres undefined) | - | - | - | - | -
CCn1c2ccccc2c2cc(/C=N/n3cn[nH]c3=S)ccc21 | - | - | - | 42.7 | .
CCSc1oc(-c2ccccc2)nc1S(=O)(=O)c1ccccc1 | - | - | - | - | 68.6
Cc1ccc(NC(=O)CS(=O)CC(=O)NC(C)CCc2ccco2)cc1Cl (centres undefined) | - | - | - | 47 | -
O=C(CSc1ccc(Cl)cc1)N1CCC(c2nc3ccccc3s2)CC1 | - | - | - | 41.1 | .
Cc1ccccc1C(=O)N1CCC(C(N)=O)CC1 | - | - | - | - | .
CCN(CC)S(=O)(=O)c1ccc(/C(O)=C(\C#N)c2nc3ccccc3n2C)cc1 | - | - | - | - | -
CCc1ccc(-c2nc(CN3CCC(C(=O)NCCc4ccc(OC)c(OC)c4)CC3)c(C)o2)cc1 | - | 2.4 | - | - | -
CCOC(=O)N1CCC(N(C(=O)Nc2ccccc2)C(C)CC)CC1 (centres undefined) | - | - | - | - | -
CCOc1ccc2c(c1)-c1c(ssc1=S)C(C)(C)N2 | - | - | - | 30.9 | .
CN(CC(=O)NCc1cccs1)S(=O)(=O)c1cccc2nsnc12 | - | - | - | - | -
O=C(O)CSc1cccc[n+]1[O-] | - | - | - | - | .
CC(CCc1ccco1)NC(=O)Nc1cccc(F)c1 (centres undefined) | - | - | - | - | .
CCOc1ccccc1CN1C(=O)NC(C)(c2ccccc2)C1=O (centres undefined) | - | - | - | - | -
CCOc1ccc(C(=O)Nc2ccccc2N2CCOCC2)cc1 | - | - | - | 33.0 | .
COc1ccccc1NC(=O)c1cc2n(n1)C(C(F)(F)F)CC(c1ccc3c(c1)OCO3)N2 (centres undefined) | - | - | - | 37 | -
COc1cc(C)ccc1OCCCCN1CC(C)OC(C)C1 (centres undefined) | 60.1 | - | - | 33.2 | .
Cc1cc(C)cc(NC(=O)C2CCN(S(=O)(=O)c3c(C)n[nH]c3C)CC2)c1 | - | - | - | - | -
O=C(COC(=O)c1cc(-c2ccc(Cl)s2)nc2ccccc12)NCc1ccco1 | - | - | - | 32.7 | .
COc1cccc(C(=O)Nc2c(C)n[nH]c2C)c1 | - | - | - | - | -
O=C(O)CCCC(=O)Nc1cccc(-c2nc3ccccc3[nH]2)c1 | - | - | - | 30.6 | -
OCCn1c(SCCOc2ccccc2F)nc2ccccc21 | - | - | - | 41.2 | -
Cn1c(=O)c2c(nc(CN3CCN(C(=O)c4ccco4)CC3)n2CCc2ccccc2)n(C)c1=O | - | - | - | - | .
COC(=O)c1ccsc1NC(=O)CN1C(=O)CCC1=O | . | . | . | . | -
SMILES | PostGolgi yeast | PLAP act | E coli WT exp | PostGolgi ctrl | Ecoli tolC
Cc1ccc(O)c(NC(=O)c2cc3nc4c(c(C(F)(F)F)n3n2)CCc2ccccc2-4)c1 | - | - | - | 34.7 | .
COc1ccc2c(CC(=O)OCC(=O)c3ccc(F)cc3)coc2c1 | - | - | - | - | -
Cc1nn(-c2cc(N3CCCC3)ccc2[N+](=O)[O-])c(=O)c2ccccc12 | - | - | - | - | .
c1csc(C(c2nnnn2C2CCCC2)N2CCCC3(CCCCC3)C2)c1 (centres undefined) | - | - | - | - | .
Cc1nn(C)c(C)c1/C=N/N=C1\CCC2C3CCc4cc(O)ccc4C3CCC12C (centres undefined) | - | - | - | - | .
CCCCOCCCn1cnc2c([nH]c3cc(OC)ccc32)c1=O | - | - | - | - | -
Nc1ccc(Oc2ccc3nc(-c4ccccc4)c(-c4ccc([N+](=O)[O-])cc4)nc3c2)cc1 | 37 | - | - | - | .
Clc1ccc(Cn2ncc3c(N4CCCCC4)ncnc32)cc1 | - | - | - | - | -
CCOC(=O)c1c(C)[nH]c(C)c1C(=O)Cn1nnc(-c2ccccc2C)n1 | - | . | - | - | 63
